A word on the IC50: it is the concentration that gives 50% inhibition.

In data set [1] the target is T1, Dipeptidyl peptidase 1 (Homo sapiens, UniProt P53634). Put plainly: Inhibition of CatL-activated recombinant human C-terminal His10-tagged cathepsin C (25 to 463 residues) expressed in mouse myeloma cells using Gly-Phe-AFC as substrate preincubated for 3 hrs followed by substrate addition and measured after 60 mins. It is filed as cell-free. Put shortly:
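Activated rhCatC was diluted to 4.4 nM in 25 mM MES, 50 mM NaCl, 5 mM DTT, 0.01% Triton X-100, pH 6.0. It was preincubated with compound (added in 10% DMSO) for 3 h at RT. Gly-Phe-AFC was then added to 100 μM final and read as fluorescence after 60 min. IC50 came from a sigmoidal nonlinear fit; values are means of at least two experiments.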

Data set [2] is described as follows: Intrinsic clearance in human liver microsomes assessed per mg protein measured after 60 mins in presence of NADPH by LC-MS/MS analysis. It is filed as ADME, Microsome. As to conditions: read-out: CLH. A general note: Microsomes from liver hold many membrane-bound enzymes, among them those of drug oxidation.
In data set [3] the target is Cytochrome P450 2C19 (Homo sapiens, UniProt P33261). Put plainly: Inhibition of CYP2C19 (unknown origin). The format is ADME. A digest of the protocol: (§1)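 Tested against recombinant human cytochrome P450 isoforms 1A2, 2D6, 3A4, 2C9 and 2C19.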
Data set [4] addresses Cytochrome P450 2D6 (Homo sapiens, UniProt P10635). Put plainly: Inhibition of CYP2D6 (unknown origin). It is filed as ADME. A digest of the protocol:
as §1

For data set [5], the target named is T2, Epidermal growth factor receptor (Homo sapiens, UniProt P00533). Put plainly: Inhibition of EGFR (unknown origin) up to 10 uM using biotin-labelled peptide as substrate preincubated for 2 hrs followed by substrate addition and measured after 30 mins by HTRF FRET assay. Put shortly: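 EGFR WT was used at 0.1 nM final in 50 mM HEPES pH 7.0, 0.02% NaN3, 0.01% BSA, 0.1 mM orthovanadate, 10 mM MgCl2, 2.5 mM DTT, 6.25 nM SEB. It was preincubated with compound for 2 h. Biotin-peptide (1.4 μM) and ATP (20 μM) were then added for 30 min at RT. Read-out was HTRF/TR-FRET (Ex 320, Em 615/665 nm) with a sigmoidal curve fit.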
A general note: TR-FRET usually uses a lanthanide donor and a delayed reading to cut background.

The nature of data set [6]: Intrinsic clearance in rat liver microsomes assessed per mg protein measured after 60 mins in presence of NADPH by LC-MS/MS analysis. It is filed as ADME, Microsome. Conditions: read-out: CLH.
In data set [7] the target is Cytochrome P450 3A4 (Homo sapiens, UniProt P08684). Put plainly: Inhibition of CYP3A4 (unknown origin). The format is ADME. A digest of the protocol:
as §1

In data set [8] the target is Cathepsin B (Homo sapiens, UniProt P07858). Put plainly: Inhibition of recombinant human C-terminal polyhistidine-tagged cathepsin B (Arg18 to Ile339 residues) expressed in HEK293 cells using Z-Leu-Arg-AMC as substrate preincubated for 30 mins followed by substrate addition and measured after 30 mins. Put shortly:
(§2)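 Recombinant human cathepsin was preincubated with compound for 30 min at RT, then reacted with substrate for 30 min. CatB and CatL were read with Z-Leu-Arg-AMC (Ex 380/Em 460 nm). CatS was read with MCA-Arg-Pro-Lys-Pro-Val-Glu-Nva-Trp-Arg-Lys(DNP)-NH2 (Ex 320/Em 405 nm). E-64 served as inhibitor control.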

The target in data set [9] is T1, Dipeptidyl peptidase 1. Put plainly: Inhibition of cathepsin C in human U937 cells using H-Gly-Phe-AFC as substrate preincubated for 4 hrs followed by substrate addition and measured after 60 mins. The format is cell-based. A digest of the protocol:
(§3)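 THP1 or U937 cells, grown in RPMI 1640 with 10% FBS, were seeded at 1.0 × 10^6/mL. They were preincubated with threefold serial dilutions of compound for 4 h at 37 °C. H-Gly-Phe-AFC was then added from a 100 μM solution and fluorescence was read after 60 min at 37 °C. Values are means of at least two experiments.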

Data set [10] deals with T3, Cytochrome P450 1A2 (Homo sapiens, UniProt P05177).
T3 sequence (P05177 whole entry): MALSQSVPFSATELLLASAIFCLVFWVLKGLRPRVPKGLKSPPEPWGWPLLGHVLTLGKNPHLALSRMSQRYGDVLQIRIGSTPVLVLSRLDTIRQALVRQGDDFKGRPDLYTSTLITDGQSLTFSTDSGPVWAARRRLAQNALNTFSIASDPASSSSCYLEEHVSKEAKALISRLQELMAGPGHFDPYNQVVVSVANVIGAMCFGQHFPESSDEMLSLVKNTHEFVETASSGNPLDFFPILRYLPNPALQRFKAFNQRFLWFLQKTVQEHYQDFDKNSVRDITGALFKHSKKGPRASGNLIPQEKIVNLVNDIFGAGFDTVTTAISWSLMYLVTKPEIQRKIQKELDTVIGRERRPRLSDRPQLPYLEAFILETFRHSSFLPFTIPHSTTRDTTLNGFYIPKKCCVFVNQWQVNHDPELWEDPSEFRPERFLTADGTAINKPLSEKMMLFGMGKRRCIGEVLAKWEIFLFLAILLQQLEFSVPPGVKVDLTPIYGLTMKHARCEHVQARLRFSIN
Put plainly: Inhibition of CYP1A2 (unknown origin). It is filed as ADME. Put shortly:
as §1

Data set [11] is described as follows: Intrinsic clearance in mouse liver microsomes assessed per mg protein measured after 60 mins in presence of NADPH by LC-MS/MS analysis. It is filed as ADME, Microsome. Conditions: read-out: CLH.
The target in data set [12] is Cytochrome P450 2C9 (Homo sapiens, UniProt P11712). Put plainly: Inhibition of CYP2C9 (unknown origin). It is filed as ADME. Put shortly: as §1
Data set [13] addresses Procathepsin L (Homo sapiens, UniProt P07711). Put plainly: Inhibition of recombinant human C-terminal His6-tagged cathepsin L (Glu113 to Val333 and Ala114 to Val333 residues) expressed in mouse myeloma cells using Z-Leu-Arg-AMC as substrate preincubated for 30 mins followed by substrate addition and measured after 30 mins. Put shortly:
as §2

Data set [14] has as its target T1, Dipeptidyl peptidase 1. Put plainly: Inhibition of cathepsin C in human THP1 cells using H-Gly-Phe-AFC as substrate preincubated for 4 hrs followed by substrate addition and measured after 60 mins. The format is cell-based. Put shortly: as §3
The target in data set [15] is Cathepsin S (Homo sapiens, UniProt P25774). Put plainly: Inhibition of recombinant human C-terminal polyhistidine-tagged cathepsin S (Met1 to Ile331 residues) expressed in HEK293 cells using MCA-Arg-Pro-Lys-Pro-Val-Glu-NVAL-Trp-Arg-Lys(DNP)-NH2 as substrate preincubated for 30 mins followed by substrate addition and measured after 30 mins. Put shortly:
as §2

The test system of data set [16] is Mus musculus. Put plainly: Protection against C57BL/6 mouse model of caerulein-induced acute pancreatitis assessed as reduction in CatC activity at 20 mg/kg, po pretreated twice daily for 6 days followed by caerulein-challenge at 1 hr interval for 8 hrs and measured 1 hr post-last caerulein-challenge.
In data set [17] the test system is Mus musculus. Put plainly: Protection against C57BL/6 mouse model of caerulein-induced acute pancreatitis at 20 mg/kg, po pretreated twice daily for 6 days followed by caerulein-challenge at 1 hr interval for 8 hrs and measured 1 hr post-last caerulein-challenge by H and E staining-based histological analysis.
The target in data set [18] is T2, Epidermal growth factor receptor. Put plainly: Inhibition of EGFR (unknown origin) using biotin-labelled peptide as substrate preincubated for 2 hrs followed by substrate addition and measured after 30 mins by HTRF FRET assay.

The source made the active and inactive calls. The calls are words filed in the database; no cut-off is given here.

Consider `C=CC(=O)Nc1cc(Oc2nc(Nc3ccc(N4CCN(C)CC4)cc3OC)ccc2N2CCCC2)ccc1C`, for which the IC50 in data set [1] was 0.044 µM; in data set [3], 9.91 µM; in data set [4], greater than 10 µM; in data set [7] it was greater than 10 µM; in data set [8], 3 to 10 µM; in data set [9], 0.0408 µM. The half-maximal inhibitory concentration (IC50) in [10] was 8.75 µM; in data set [12], greater than 10 µM; in data set [13], 3 to 10 µM; in data set [14], 0.0123 µM; in data set [15] it was greater than 10 µM. The figures for the microsomal CLint in data set [2], in [6] and in data set [11] were 4.3 µL/min/mg, 23.1 µL/min/mg and 26.7 µL/min/mg, respectively. For the same compound, the inhibition result in data set [5] is “inactive”.

Turning to `N#Cc1ccc(-c2ccc(C[C@@H](C#N)NC(=O)C3(N)CCOCC3)cc2)cc1`, the outcome in data set [16] and in [17] was Active.

In the case of `C=CC(=O)Nc1cc(Oc2nc(Nc3ccc(N4CCN(C)CC4)cc3OC)ccc2N2CCOCC2)ccc1C`, the IC50 is 0.059 to 0.0593 µM in data set [1]; greater than 10 µM in [3]; greater than 10 µM in data set [4]; greater than 10 µM in data set [7]; 3 to 10 µM in data set [8]; 0.0059 µM in data set [9]. Also, the IC50 in [10] was greater than 10 µM; in data set [12], greater than 10 µM; in [13], greater than 10 µM; in data set [14] it was 0.0039 µM; in data set [15], greater than 10 µM. Moreover, the microsomal CLint was 1.9 µL/min/mg in data set [2], 10 µL/min/mg in [6] and 4 µL/min/mg in data set [11]. Further, the inhibition result in [5] was “inactive”.

For the compound `C=CC(=O)Nc1cccc(Oc2nc(Nc3ccc(N4CCN(C)CC4)cc3OC)ccc2Cl)c1`, the figures for the 50% inhibitory concentration (IC50) in data set [1], in data set [18] and in [9] were 0.81 µM, greater than 10 µM and 0.537 to 0.538 µM, respectively. Moreover, the microsomal CLint is 5.4 µL/min/mg in data set [2], 39.7 µL/min/mg in data set [6] and 26.3 µL/min/mg in [11]. Besides, in data set [5], the inhibition result is “inactive”.

(Values after ChEMBL document CHEMBL4396895, “Identification and Optimization of Novel Cathepsin C Inhibitors Derived from EGFR Inhibitors” (J Med Chem, 2019).)
